Laboratory results from ChEMBL document CHEMBL4680098, “Next-Generation Reduction Sensitive Lipid Conjugates of Tenofovir: Antiviral Activity and Mechanism of Release” (J Med Chem, 2016).
pEC50: −log10 of the molar value. Counter-ions that a name gives are not always drawn.

Columns and labels:
[1] = (§1) Cytotoxicity in uninfected human hepG2 assessed as reduction in cell viability by XTT assay; assay type: cell-based; conditions: uninfected HepG2 cells
Method in brief: (§2)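 Uninfected cells were plated and treated as in the anti-HBV plate: six ten-fold compound dilutions, 6 days at 37°C in 5% CO₂, medium renewed day 3. The monolayer was stained with XTT on day 6 and read at 450/650 nm, in triplicate.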

[2] = Therapeutic index, ratio of CC50 for uninfected human HepG2 cells to EC50 for HBV infected in human HepG2 cells; assay type: toxicity, cell-based
[3] = tested on: Hepatitis B virus; assay: Antiviral activity against HBV infected in human HepG2 assessed as reduction in viral replication incubated for 6 days by real time Q-PCR analysis; assay type: functional, organism-based; conditions: HepG2, 144 h
Method in brief: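 Cells seeded at 1x10⁴/well, held 24 h at 37°C in 5% CO₂. Six ten-fold serial compound dilutions in RPMI1640 with 10% FBS were added in triplicate; medium-only wells served as virus controls. Cultured 6 days; medium with compound renewed on day 3. Day-6 supernatant diluted in buffer containing 40 μg/ml sheared salmon sperm DNA, boiled 15 min, then qPCR; HBV DNA copies interpolated from standard curve.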

[4] = tested on: Human immunodeficiency virus 1; assay: Antiviral activity against HIV1 infected in human PBMC assessed as reduction in viral replication incubated for 7 days by radioactive incorporation polymerization assay based reverse transcriptase activity detection method; assay type: functional, organism-based; conditions: Human immunodeficiency virus 1, PBMC, 168 h
Method in brief: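 Fresh donor PBMCs (HIV/HBV negative) were isolated on Ficoll-Hypaque and stimulated 48-72 hr with PHA-P. They were then kept in RPMI 1640 with 15% FBS and IL-2, and used 72 hr after stimulation at 1×10^6 cells/ml. Compounds were tested up to 100 μM in five serial logarithmic dilutions. Infection used 50-150 TCID₅₀ per well (MOI ~0.002), in triplicate, with supernatant RT activity read at day 7.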

[5] = Therapeutic index, ratio of CC50 for uninfected human PBMC to EC50 for HIV1 infected in human PBMC; assay type: toxicity; conditions: PBMC (uninfected for CC50, HIV-1 infected for EC50)
[6] = Cytotoxicity in uninfected human PBMC assessed as reduction in cell viability by XTT assay; assay type: tissue-based
Method in brief: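 Fresh HIV/HBV-negative human PBMCs isolated by Ficoll-Hypaque and stimulated 48-72 h with 2 µg/mL PHA-P, then kept in RPMI 1640 with 15% FBS and IL-2. Plates were set up as for the anti-HIV assay but without virus, with compound up to 100 μM in log dilutions, for 7 days. Viability read by XTT at 450/650 nm, in triplicate.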

[7] = tested on: HepG2; assay: as §1; assay type: cell-based; conditions: hepg2; method in brief: as §2
[8] = Retention time in PBS buffer at pH 7.4 using compound 6 by LC-MS analysis; assay type: physicochemical
[9] = Stability in pH 2.0 buffer assessed as compound decomposition measured up to 350 mins at 37 degC by LC-MS analysis; assay type: physicochemical; conditions: pH 2, 350 min
[10] = Stability in pH 11.56 buffer assessed as compound decomposition measured up to 350 mins at 37 degC by LC-MS analysis; assay type: physicochemical; conditions: pH 11.56, 350 min
[11] = Stability in pH 9.2 buffer assessed as compound decomposition measured up to 350 mins at 37 degC by LC-MS analysis; assay type: physicochemical; conditions: pH 9.2, 350 min
[12] = Stability in PBS buffer at pH 7.4 assessed as compound decomposition by LC-MS analysis; assay type: physicochemical
Method in brief: (§3)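 Freshly prepared buffer (3.0 ml) was equilibrated at 37.4 ± 0.2 °C with DTT at ~0.1 M and stirred 10 min. Compound stock in water/MeOH was then added. Aliquots were taken from 0 min to 24 h, with shorter intervals where needed, diluted to 1025 µL with H₂O/MeOH/HCOOH (75:25:0.1) and analysed by LC-MS.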

[13] = Stability in aqueous carbonate/bicarbonate buffer at pH 9.19 assessed as compound decomposition by LC-MS analysis; assay type: physicochemical; method in brief: as §3
[14] = Stability in glycine/HCl buffer at pH 2.0 assessed as compound decomposition by LC-MS analysis; assay type: physicochemical; method in brief: as §3
[15] = Stability in aqueous carbonate/bicarbonate buffer at pH 10.16 assessed as compound decomposition measured within 8 mins by LC-MS analysis; assay type: physicochemical; conditions: read-out: Drug degradation; method in brief: as §3
[16] = Aqueous solubility of compound; assay type: physicochemical; conditions: buffer

Row | SMILES | selectivity ratio [2] | pEC50 [3] | pEC50 [4] | selectivity ratio [5] | CC50 [7] [µM] | CC50 ([6]; pbmc) [µM] | further results
1 | CCCCCCCCCCCCSSCCCCCCOP(=O)(O)CO[C@H](C)Cn1cnc2c(N)ncnc21 | > 47 | 5.98 | 8.15 | > 7000 |  |  | CC50 [1]: > 50 µM; CC50 ([6]; uninfected PBMC): > 50 µM
2 | CCCCCCCCCCCCCCCCSSCc1ccccc1COP(=O)(O)CO[C@H](C)Cn1cnc2c(N)ncnc21 | 214 | 6.82 | > 9.30 |  | 32.5 | 15.9 | 
3 | CCCCCCCCCCCCCCCCSSc1ccccc1COP(=O)(O)CO[C@H](C)Cn1cnc2c(N)ncnc21 |  | 5.35 |  |  | 17.5 | 17.2 | 
4 | C[C@H](Cn1cnc2c(N)ncnc21)OCP(=O)(O)O [TENOFOVIR ANHYDROUS] |  |  | 6.49 |  |  | > 100 | Retention_time [8]: 0.66 min
5 | C[C@H](Cn1cnc2c(N)ncnc21)OCP(=O)(O)OCCCCS |  | < 4.00 |  |  | > 100 | > 100 | Stabilty [9]: Stable; Stabilty [10]: Stable; Stabilty [11]: Stable
6 | C[C@H](Cn1cnc2c(N)ncnc21)OCP(=O)(O)OCCS |  | 4.38 |  |  | > 100 | > 100 | Stabilty [12]: Stable; Stabilty [13]: Unstable; Stabilty [14]: Stable; degraded at 8 min [15]: 100%
7 | CCCCCCCCCCCCCCCCSSCCCCOP(=O)(O)CO[C@H](C)Cn1cnc2c(N)ncnc21 |  | 6.61 | > 9.30 | > 100000 | > 50 | > 50 | solubility [16]: Insoluble
8 | CC(C)OC(=O)OCOP(=O)(CO[C@H](C)Cn1cnc2c(N)ncnc21)OCOC(=O)OC(C)C [TENOFOVIR DISOPROXIL FUMARATE] | 190 | 6.47 | 8.35 | 9500 | 64.5 |  | 
9 | CCCCCCCCCCCCCCCCSSCCOP(=O)(O)CO[C@H](C)Cn1cnc2c(N)ncnc21 |  | 7.70 | 9.19 | 22000 | > 25 |  | solubility [16]: Insoluble
